Bioassay records deposited in PubChem BioAssay by several laboratories.
HCT116 bCat-KO: beta-catenin-lacking colon tumor cell growth suppression | HCT116 beta-catenin knockout viability, CellTiter-Glo, 60 h; active compounds read low | viability, % at 10 µM | actives 1.5% (n = 140,000);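 active = viability at or under a set limit, the compound median less 4 SD, cut at about 6% in these data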;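 also: 0% = Hyamine 1622 control at 20 µM and 100% = untreated cell control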
PTEN del growth: suppresses growth of cells with PTEN deletion; HCT116 PTEN-null viability, CellTiter-Glo, 60 h; active compounds read low; viability, % at 10 µM; actives 1.2% (n = 140,000); AID 827;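 active = viability at or below a set limit, 4 SD under the median of all tested compounds, cut at about 3.7% in these data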;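 also: PTEN knockout HCT116 line with beta catenin targeted HCT116 as companion control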
PTK2B oligo ant: Pyk2 (human) oligomerization antagonism; Q14289; Q293 cells, Pyk2 FERM NanoBiT luminescence; active compounds read low; z-score (the deposit names both 25 µM and 10 µM); actives 0.83% (n = 99,000); AID 1347419;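 active = Z-score of -3 or lower, scaled per plate to the spread of control and sample wells; inactive = z-score above -3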;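 also: negative z-score means lost luminescence so less FERM oligomerization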
Target sequence (Q14289 whole entry, looked up): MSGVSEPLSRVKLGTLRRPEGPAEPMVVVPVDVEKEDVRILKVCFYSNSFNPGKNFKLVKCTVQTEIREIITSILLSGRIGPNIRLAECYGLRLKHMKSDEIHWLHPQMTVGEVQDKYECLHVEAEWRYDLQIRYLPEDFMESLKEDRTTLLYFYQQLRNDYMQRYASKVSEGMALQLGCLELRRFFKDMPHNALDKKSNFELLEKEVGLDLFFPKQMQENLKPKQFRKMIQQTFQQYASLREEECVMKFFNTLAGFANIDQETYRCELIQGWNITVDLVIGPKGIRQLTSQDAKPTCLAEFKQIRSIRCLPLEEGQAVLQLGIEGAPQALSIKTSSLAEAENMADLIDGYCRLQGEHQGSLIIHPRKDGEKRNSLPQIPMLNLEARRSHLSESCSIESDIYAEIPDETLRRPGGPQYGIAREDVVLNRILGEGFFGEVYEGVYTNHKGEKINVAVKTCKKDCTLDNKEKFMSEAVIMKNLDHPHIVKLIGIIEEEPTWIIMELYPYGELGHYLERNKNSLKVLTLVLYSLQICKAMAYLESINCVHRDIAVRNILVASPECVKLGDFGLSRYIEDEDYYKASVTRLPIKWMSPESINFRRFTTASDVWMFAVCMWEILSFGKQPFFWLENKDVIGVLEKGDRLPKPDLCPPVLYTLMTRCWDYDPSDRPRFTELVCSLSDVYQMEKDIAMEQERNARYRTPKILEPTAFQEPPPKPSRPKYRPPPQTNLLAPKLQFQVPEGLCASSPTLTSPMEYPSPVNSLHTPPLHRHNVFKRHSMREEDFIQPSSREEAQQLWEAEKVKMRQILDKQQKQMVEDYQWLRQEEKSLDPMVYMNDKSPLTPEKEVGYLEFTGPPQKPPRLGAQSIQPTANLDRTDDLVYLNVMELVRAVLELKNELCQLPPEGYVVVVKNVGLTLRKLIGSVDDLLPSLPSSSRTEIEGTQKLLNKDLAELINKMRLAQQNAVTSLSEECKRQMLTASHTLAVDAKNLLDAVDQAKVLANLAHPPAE
HUVEC prolif 384: human endothelial cell proliferation inhibition. HUVEC proliferation, CellTiter-Glo luminescence, 72 h; active compounds read low. viability, % at 10 µM (by protocol). actives 1.1% (n = 86,000);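 active = viability at or below 30%; inactive = viability above 30%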;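 also: 100% = median luminescence of DMSO-only cell control wells on each plate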
Fibroblast inh: blocks proliferation of human lung fibroblasts | LL 47 human lung fibroblast viability, ATP luminescence; active compounds read low | viability, % at 10 µM | actives 1.1% (n = 85,000) | AID 719;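 active = viability at or below 50% in the single dose screen; inactive = viability above 50%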;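 also: compound exposure lasted 72 h before the ATP readout; 100% = median luminescence of untreated cell-only wells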
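Test system: LL 47 human lung fibroblasts / Quantity: 1,150 cells in each well / Medium: IMEM growth medium with 15% fetal bovine serum / Incubation: 72 h compound exposure at 37 °C after overnight plating / Detection: CellTiter-Glo luminescence measuring cellular ATP / Read-out: % viability versus median cells-only luminescence / Benchmarks: cell-only wells, no compound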
H69AR growth 86K: growth inhibitors of human H69AR lung tumor cells; H69AR lung tumor viability, ATP luminescence, 72 h; active compounds read low; viability, % at 10 µM; actives 6% (n = 85,000); AID 598;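 active = viability at or below 40%; inactive = viability above 40%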;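 also: multidrug resistant small cell line overexpressing MRP-1 efflux transporter; 100% = mean luminescence of untreated control wells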
* marks the source's active call; other numbers are inactive results; x = not tested or not shown. The sample as a whole holds a higher share of hits than the screen did.

SMILES | HCT116 bCat-KO | PTEN del growth | PTK2B oligo ant | HUVEC prolif 384 | Fibroblast inh | H69AR growth 86K
CCN(CC)S(=O)(=O)c1ccc2oc(C(=O)NCC3COc4ccccc4O3)c(C)c2c1 (stereo not given) | 49 | 50 | -0.77 | 84 | 93 | 32*
CC(=O)Nc1cccc(C(=O)/C=C/c2ccc(C)cc2)c1 | 2.7* | 1.9* | x | x | x | x
CCSC1=C(C#N)C(c2ccc(C)s2)CC(=O)N1 (stereo not given) | x | x | -0.55 | 91 | 104 | 80
O=c1c2cn[nH]c2nc(SCc2ccc3c(c2)OCCO3)n1-c1ccccc1 | 86 | 73 | -3.7* | 81 | 89 | 49
O=C(Cn1c(C(=O)N2CCN(C3CCCC3)CC2)cc2sccc21)c1ccccc1 | 75 | 71 | -3 | 94 | 89 | 90
N#C/C(=C/c1ccc(N2CCCCCC2)o1)c1ccc(F)cc1 | 46 | 33 | 0.41 | 56 | 11* | 2.8*
CCOC(=O)c1ccc(Oc2cc(C)nc(SC)n2)cc1 | 19 | 17 | 0.62 | 62 | 80 | 22*
CCOc1ccccc1C(=O)N(Cc1ccccc1)Cc1cc2cc3c(cc2[nH]c1=O)OCCO3 | x | x | -0.02 | 19* | 26* | 9.0*
Cc1cc(C)c2nc(NNC(=O)c3ccc(S(=O)(=O)N4CCCC(C)C4)cc3)sc2c1 (stereo not given) | 4.0* | 7 | x | x | x | x
COc1ccc2c(c1)sc1nc(-c3ccccc3)cn12 | 12 | 12 | -1.5 | 47 | 94 | 20*
Nc1nonc1C(=O)NCCNCc1cc(Br)ccc1OCc1ccc(F)cc1 | 22 | 36 | 0.29 | 91 | 94 | 51
CCN1CCc2c(sc(NC(=O)c3ccc(S(=O)(=O)N4CCOCC4)cc3)c2C(N)=O)C1 | 85 | 82 | x | 96 | 102 | 89
COc1cc2nc(C3CC3)n(NC(=O)c3ccc(F)cc3)c(=O)c2cc1OC | 93 | 106 | 0.4 | 110 | 94 | 79
CN(C)c1cc(-c2ccccc2)nc(N)n1 | 55 | 48 | x | 72 | 92 | 40*
Cc1cc(N2CCN(C(=O)c3ccco3)CC2)n2nc(C)c(-c3ccccc3)c2n1 | 91 | 73 | 0.39 | 80 | 100 | 18*
O=C(Nc1ccccc1)Nc1nccs1 | 79 | 81 | -0.24 | 79 | 97 | 88
COc1ccc(NC(=O)C(C)Sc2nnc3c4c(nc(-c5ccc(OC)cc5)n23)CC(C)(C)OC4)cc1 (stereo not given) | 63 | 23 | x | x | x | x
CC(=O)Nc1nnc(SCc2ccccc2F)s1 | 98 | 111 | -0.29 | 91 | 100 | 91
CCn1c(SCc2nc3scc(-c4ccccc4)c3c(=O)[nH]2)nnc1-c1ccc(Cl)cc1 | 72 | 84 | x | x | x | x
Cc1nc2cc(N3CCCCC3)c(NC(=O)c3cccnc3)cc2c(=O)n1Cc1ccccc1 | 103 | 102 | -2.5 | 72 | 38* | 33*
CN=C1CC(SC)=C1c1ccc(C)cc1 | 91 | 114 | 0.79 | 61 | 33* | 38*
COc1cccc(-c2nn(C)c3sc(C(=O)NCc4ccc(C)cc4)cc23)c1 | 93 | 87 | -1.5 | 87 | 108 | 92
C=CCn1c(SCC(=O)Nc2sccc2C(N)=O)nc2ccc(Cl)cc2c1=O | 51 | 32 | -3.2* | 57 | 84 | 17*
O=C(/C=C/c1ccccc1)NC(NC(=S)Nc1cccc(O)c1)C(Cl)(Cl)Cl (stereo not given) | 28 | 30 | x | x | x | x
Cc1sc2nc(CN(Cc3ccccc3)C(=O)NC3CCCCC3)[nH]c(=O)c2c1C | x | x | -3* | 107 | 100 | 66
SMILES | HCT116 bCat-KO | PTEN del growth | PTK2B oligo ant | HUVEC prolif 384 | Fibroblast inh | H69AR growth 86K
COc1ccc(-c2nn(-c3ccccc3)cc2/C=N/N=C(N)N)cc1OC | 1.6* | 1.2* | x | x | x | x
CCNc1nc(CSc2ccccc2)nc2sc(C)c(C)c12 | 61 | 66 | x | x | x | x
CCCNC(=O)Cn1c(=O)cnc2ccccc21 | 97 | 107 | x | x | x | x
O=C(c1ccc(=O)[nH]c1)N(Cc1cccs1)C1(C(=O)NC2CCCC2)CCCCC1 | 97 | 91 | x | x | x | x
CC(C)C1Cc2c(sc3[nH]c(=S)n(Cc4ccccc4)c(=O)c23)CO1 (stereo not given) | 43 | 60 | -1.4 | 7.0* | 69 | 25*
O=C(/C=C/c1ccc2c(c1)OCO2)c1ccco1 | 18 | 20 | x | x | x | x
Cc1ccc(OCCCC(=O)NC(C)c2ccccc2)cc1 (stereo not given) | 101 | 92 | 0.29 | 93 | 105 | 102
O=C(N/N=C/c1c[nH]c2ccccc12)c1cc(-c2ccc(-c3ccccc3)cc2)n[nH]1 | 1.1* | 1.3* | -1.4 | x | x | x
CCOc1ccc(-c2n[nH]c(C)c2Oc2ccc(OC)cc2)c(O)c1 | 91 | 76 | -3.1* | 36 | 94 | 72
CCOC(=O)c1[nH]c(C)c(/C(O)=C2\C(=O)C(=O)N(CCN3CCOCC3)C2c2cccs2)c1C (stereo not given) | 37 | 32 | -0.73 | 60 | 91 | 33*
CCCCCCCCCCCCCCCC[n+]1cccc(C(=O)N(CC)CC)c1 | 1.5* | 1.5* | x | x | x | x
CCOC(=O)C1=C(C)Nc2ncnn2C1/C=C/c1ccccc1 (stereo not given) | 81 | 73 | -0.53 | 81 | 75 | 23*
COc1ccc(-c2ccc(-c3nc4c(c(=O)[nH]c(=O)n4Cc4ccccc4)n3C)o2)c([N+](=O)[O-])c1 | 45 | 27 | x | x | x | x
CCOC(=O)C1=C(c2ccccc2)O/C(=C(\C(=O)OC)C(F)(F)F)S1 | 75 | 72 | 0.48 | 95 | 94 | 67
CC(=O)c1cccc(NC(=O)COc2cc3oc(=O)c(CC(C)O)c(C)c3cc2Cl)c1 (stereo not given) | 91 | 94 | x | x | x | x
CCCCCc1c(C)c(C#N)c2nc3ccccc3n2c1-n1ccnc1C | 77 | 70 | 0.32 | x | x | x
CC(C)CNC(=S)N(Cc1ccco1)Cc1cc2cc3c(cc2[nH]c1=O)OCCO3 | 35 | 27 | x | x | x | x
O=C(NCC(c1cccnc1)N1CCN(c2ccccc2)CC1)OCc1ccccc1 (stereo not given) | 74 | 74 | -1.4 | 102 | 95 | 84
COc1ccc(C(C[N+](=O)[O-])c2c(-c3ccccc3)cc3ccccn23)cc1 (stereo not given) | 3.3* | 1.9* | -0.43 | 61 | 43* | 12*
CCN(CC)S(=O)(=O)c1ccc(N=Nc2c(C)[nH]n(C(N)=S)c2=O)cc1 | 86 | 91 | -1.1 | 93 | 93 | 98
Cc1nnc2sc(SCC(=O)Nc3nccs3)nn2c1=O | 95 | 100 | 0.39 | x | x | x
Cc1noc(C)c1COc1ccc(C(=O)OCC(=O)Nc2cccc(S(=O)(=O)N3CCOCC3)c2)cc1 | 90 | 89 | x | x | x | x
COc1cccc(NC(=O)CSc2nc3c(oc4ccccc43)c(=O)[nH]2)c1 | 97 | 100 | x | x | x | x
COc1ccc(OC)c(/C=C/C(=O)c2ccc(Cl)cc2)c1 | 2.9* | 3.1* | -2.4 | x | x | x
CCN(CC)c1ccc(/C=C2/SC(=O)N(C(C)C)C2=O)o1 | 5.6* | 5 | x | x | x | x
COCc1nnc(NC(=O)c2ccc(S(=O)(=O)N(C)C3CCCCC3)cc2)o1 | 72 | 80 | -0.57 | 60 | 97 | 25*
